The values that follow come from ChEMBL document CHEMBL3877280, “Discovery of novel rivastigmine-hydroxycinnamic acid hybrids as multi-targeted agents for Alzheimer's disease” (Eur J Med Chem, 2017).

The nature of series [1]: Antioxidant activity assessed as DPPH radical scavenging activity at 10 uM incubated under dark condition for 60 mins by spectrophotometric method relative to control. It is filed as functional. The essentials: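 DPPH scavenging: compound at 10 µM final added to DPPH in ethanol (100 µM final), kept in dark at 25-26 °C for 60 min under dim light. Absorbance read at 517 nm. Capacity = (A1 − A2)/A1 × 100%, with A1 the control absorbance.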
Background: DPPH is a stable violet radical that fades when it is reduced.

For series [2], the target named is Cholinesterase (Homo sapiens) (UniProt P06276). Nature of the series: Inhibition of BuChE (unknown origin) at 1 uM using acetylthiocholine iodide as substrate preincubated for 60 mins followed by substrate addition measured after 5 mins by Ellman's method relative to control. An outline of the steps: (§1)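 Ellman method at 37 °C. BuChE stock made in 0.1% gelatin, diluted to 0.13-0.100 AU/min. Enzyme preincubated with compound for 60 min in 0.1 M phosphate pH 8.0 with 40 µM DTNB, then 20 µM acetylthiocholine iodide added. A412 rate followed for 5 min against an enzyme-free blank; triplicates; percent inhibition from rates.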
(In Ellman's method for cholinesterases, released thiocholine reacts with DTNB.)

The target is the same in series [3]. Nature of the series: Inhibition of BuChE (unknown origin) at 5 uM using acetylthiocholine iodide as substrate preincubated for 60 mins followed by substrate addition measured after 5 mins by Ellman's method relative to control. An outline of the steps:
as §1

Series [4] concerns the target Amyloid-beta precursor protein (Homo sapiens) (UniProt P05067). Nature of the series: Inhibition of HFIP-pretreated amyloid beta (1 to 42) (unknown origin) self-induced aggregation at 10 uM after 24 hrs by thioflavin-T fluorescence assay relative to control.
The species named for series [5] is Mus musculus. Nature of the series: Cytotoxicity against mouse HT22 cells assessed as reduction in cell viability at 10 uM after 24 hrs by MTT assay. It is filed as toxicity, cell-based. The note with it: ht-22, 24 h. An outline of the steps: (§2)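 HT22 cells grown in DMEM + 10% FBS at 37 °C, 5% CO2, seeded at 10,000 cells/well. Exposed to compound for 24 h; vehicle-only controls. Viability by MTT, mean ± SEM, n = 6.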

The species named for series [6] is Mus musculus. Nature of the series: Cytotoxicity against mouse HT22 cells assessed as reduction in cell viability at 100 uM after 24 hrs by MTT assay. The format is toxicity, cell-based. The settings on record: ht-22, 24 h. An outline of the steps:
as §2

Another series has as its system HT-22. Nature of the series: Cytoprotective activity against H2O2-induced cell death in mouse HT22 cells assessed as increase in cell viability at 10 to 30 uM preincubated for 30 mins followed by H2O2 addition measured after 24 hrs by MTT assay. The format is functional, cell-based. An outline of the steps: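 HT22 cells (DMEM/10% FBS, 10,000 cells/well) pretreated with compound for 30 min, then 500 µM H2O2 for 24 h. Viability by MTT; vehicle controls; mean ± SEM, n = 6.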
For orientation: Tetrazolium dyes change colour on reduction, which living cells bring about.

Series [7] in a line: Copper chelating activity assessed as Cu2+-compound complex formation by measuring bathochromic shift at 10 uM after 30 mins by UV-Visible spectrometric method. An outline of the steps:
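CuCl2 in water and compound (methanol stock diluted in PBS) brought up in absolute ethanol. Mixture stood 30 min at room temperature, then absorption spectrum recorded at room temperature.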

Series [8] can be described thus: Cytoprotective activity against glutamate-induced cell death in mouse HT22 cells assessed as cell viability at 10 to 30 uM preincubated for 30 mins followed by H2O2 addition measured after 24 hrs by MTT assay. The format is functional, HT-22. The essentials:
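HT22 cells (DMEM/10% FBS, 10,000 cells/well) pretreated with compound for 30 min, then 2 mM glutamate for 24 h. Viability by MTT; vehicle controls; mean ± SEM, n = 6.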

Molecules are shown by their SMILES. The source made the active and inactive calls. No cut-off for these calls is given here.

In general, inhibition refers to how much of the control response was suppressed.

Chain of Amyloid-beta precursor protein (Homo sapiens) (P05067 whole entry): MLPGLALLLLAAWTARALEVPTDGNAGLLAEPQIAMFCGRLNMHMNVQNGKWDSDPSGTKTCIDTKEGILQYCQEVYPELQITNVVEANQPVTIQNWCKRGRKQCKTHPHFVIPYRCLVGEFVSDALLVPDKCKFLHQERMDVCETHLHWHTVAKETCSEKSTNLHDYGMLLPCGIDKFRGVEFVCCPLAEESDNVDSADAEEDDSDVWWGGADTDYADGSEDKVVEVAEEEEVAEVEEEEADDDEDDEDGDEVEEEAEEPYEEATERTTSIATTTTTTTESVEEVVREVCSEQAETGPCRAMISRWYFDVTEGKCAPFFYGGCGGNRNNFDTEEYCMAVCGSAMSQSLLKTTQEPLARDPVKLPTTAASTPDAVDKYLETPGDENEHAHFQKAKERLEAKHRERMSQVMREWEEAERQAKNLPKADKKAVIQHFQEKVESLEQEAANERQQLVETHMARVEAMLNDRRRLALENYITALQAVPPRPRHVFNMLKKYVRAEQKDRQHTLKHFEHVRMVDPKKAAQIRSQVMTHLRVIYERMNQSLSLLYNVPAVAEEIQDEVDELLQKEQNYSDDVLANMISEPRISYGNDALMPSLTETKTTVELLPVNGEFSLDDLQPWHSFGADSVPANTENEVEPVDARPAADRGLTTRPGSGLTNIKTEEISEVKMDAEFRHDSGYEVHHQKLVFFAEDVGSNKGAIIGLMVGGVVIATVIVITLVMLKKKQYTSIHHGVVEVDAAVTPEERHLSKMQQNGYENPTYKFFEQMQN
Chain of Cholinesterase (Homo sapiens) (P06276 whole entry): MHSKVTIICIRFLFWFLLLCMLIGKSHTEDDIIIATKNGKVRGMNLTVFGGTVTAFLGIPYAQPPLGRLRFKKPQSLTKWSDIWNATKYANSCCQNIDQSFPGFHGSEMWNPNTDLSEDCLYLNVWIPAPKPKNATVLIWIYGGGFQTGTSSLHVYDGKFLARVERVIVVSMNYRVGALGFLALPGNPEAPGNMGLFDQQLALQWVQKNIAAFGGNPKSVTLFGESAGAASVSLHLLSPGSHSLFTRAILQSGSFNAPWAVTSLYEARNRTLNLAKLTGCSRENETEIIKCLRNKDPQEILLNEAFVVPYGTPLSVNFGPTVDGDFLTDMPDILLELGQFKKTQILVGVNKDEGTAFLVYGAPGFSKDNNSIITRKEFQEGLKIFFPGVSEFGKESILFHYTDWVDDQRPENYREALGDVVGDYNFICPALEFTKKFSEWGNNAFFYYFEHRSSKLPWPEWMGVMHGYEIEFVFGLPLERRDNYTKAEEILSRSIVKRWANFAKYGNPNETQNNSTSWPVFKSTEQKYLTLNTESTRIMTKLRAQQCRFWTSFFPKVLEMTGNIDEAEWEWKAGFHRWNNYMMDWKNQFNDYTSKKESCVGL

Regarding `COc1cc(/C=C/C(=O)O)ccc1O`, the Activity in series [1] came out at 19.9%.
Turning to `CCN(C)C(=O)Oc1cccc(CCNC(=O)/C=C/c2ccc(O)c(OC)c2)c1`, the inhibition was 72.3% in series [2], 96.6% in series [3] and 2.2% in series [4]. Besides, the Activity in [1] was 18.1%; in the series filed under Mus musculus [5], “Non-Toxic”; in the series filed under Mus musculus [6] it was “Toxic”. The outcome in the series on HT-22 was Active.
Regarding `CCN(C)C(=O)Oc1cccc(CCNC(=O)/C=C/c2ccc(O)c(O)c2)c1`, the inhibition came out at 76.3% in series [2], 92% in series [3] and 85.3% in series [4]. Besides, the figures for the Activity (in series [1]; in the series listed under Mus musculus [5]; in the series listed under Mus musculus [6]) were 51.7%, “Non-Toxic” and “Toxic”, respectively. Further, the result (in the series with HT-22; in [7]) was Active.
Take `CCN(C)C(=O)Oc1cccc(NC(=O)/C=C/c2ccc(O)c(OC)c2)c1`: the inhibition worked out at 98% in [2], 98.3% in [3] and 13.2% in [4]. In addition, the Activity in series [1] was 19.5%; in the series filed under Mus musculus [5], “Non-Toxic”; in the series listed under Mus musculus [6], “Toxic”. In addition, the result with HT-22 was Active.
Consider `CCN(C)C(=O)Oc1cccc(CNC(=O)/C=C/c2ccc(O)c(O)c2)c1`, for which the figures for the inhibition in [2], in series [3] and in [4] were 80.8%, 97% and 77.6%, respectively. Moreover, the Activity was 69.7% in series [1], “Non-Toxic” in the series filed under Mus musculus [5] and “Toxic” in the series listed under Mus musculus [6]. The result with HT-22 was Active.
For the compound `CCN(C)C(=O)Oc1cccc(CNC(=O)/C=C/c2ccc(O)c(OC)c2)c1`, the inhibition in [2] was found to be 87.9%; in series [3], 97.9%; in [4] it was 3.2%. Also, the Activity in [1] is 17.9%; in the series listed under Mus musculus [5], “Non-Toxic”; in the series filed under Mus musculus [6], “Toxic”.
On to `Nc1c(/N=N/c2ccc(-c3ccc(/N=N/c4cc(S(=O)(=O)O)c5ccccc5c4N)cc3)cc2)cc(S(=O)(=O)O)c2ccccc12`, for which the inhibition in series [4] was 86.5%.
Regarding `O=C(O)/C=C/c1ccc(O)c(O)c1`, the Activity in [1] came out at 64.6%.
Regarding `CCN(C)C(=O)Oc1cccc([C@H](C)N(C)C)c1`, the figures for the inhibition in series [2] and in [3] were 61% and 93%, respectively.
Regarding `CCN(C)C(=O)Nc1cccc(NC(=O)/C=C/c2ccc(O)c(OC)c2)c1`, the values for the inhibition in [2], in series [3] and in [4] were 19.4%, 36.6% and 2.2%, respectively. The Activity is 24.1% in [1], “Non-Toxic” in the series listed under Mus musculus [5] and “Toxic” in the series filed under Mus musculus [6]. In the series with HT-22, the outcome was Active.
In the case of `CCN(C)C(=O)Oc1cccc(NC(=O)/C=C/c2ccc(O)c(O)c2)c1`, the inhibition in series [2] was determined as 49.6%; in [3], 91%; in [4] it was 73.2%. Further, the Activity is 37% in [1], “Non-Toxic” in the series filed under Mus musculus [5], “Toxic” in the series listed under Mus musculus [6] and 52.9% in [8]. The outcome in the series on HT-22 was Active.
Consider `CCN(C)C(=O)Nc1cccc(NC(=O)/C=C/c2ccc(O)c(O)c2)c1`, for which the inhibition is 13.8% in series [2], 24.4% in series [3] and 82.5% in series [4]. Moreover, the Activity was 64.7% in [1], “Non-Toxic” in the series listed under Mus musculus [5], “Toxic” in the series listed under Mus musculus [6] and 56.9% in series [8]. Besides, the outcome in the series with HT-22 was Active.
